FID counter: compounds displacing fluorescent DNA intercalator, primary screen, artefact control for HCV NS3 helicase inhibitor project, biochemical, FID fluorescence. inhibition, % at 7.9 µM. 0.17% of 290,000 active. DNA fluorescent intercalator displacement; in the data active = inhibition above about 37%;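 also: higher means more ethidium bromide displaced from hairpin DNA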
IMP-1 inhibitor: IMP-1 metallo-beta-lactamase inhibitors, primary screen, biochemical, epi-absorbance readout, Pseudomonas aeruginosa enzyme. metallo-beta-lactamase IMP-1 (Pseudomonas aeruginosa). purified IMP-1, nitrocefin hydrolysis, epi-absorbance fluorescence. inhibition, % at 5.6 µM. 0.45% of 290,000 active;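 active = inhibition above the mean plus 3 SD of all compounds in the same screening run, cut at about 4.5% in these data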
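System – purified recombinant IMP-1 beta-lactamase · Input – IMP-1 dispensed at 0.2 nM · Timing – 15 min preincubation plus 25 min reaction at 25 °C · Signal – Epi-absorbance fluorescence, 480 nm excitation, 530 nm emission · Measure – percent IMP-1 inhibition derived from blank-referenced optical density · Controls – Enzyme-plus-DMSO low control, enzyme-free DMSO high control · Replication – singlicate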
HCV NS3 hel inh: inhibitors of HCV NS3 helicase, primary screen, biochemical, Cy5 molecular beacon fluorescence; NS3 helicase DNA unwinding; Hepatitis C virus NS3 helicase; 0.56% of 290,000 active; inhibition, % at 10.9 µM;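 active = inhibition above the mean of all tested compounds plus 3 SD, set per campaign, cut at about 35% in these data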
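assay system = NS3 helicase fragment of HCV | buffer or medium = MOPS pH 6.5, MgCl2, DTT, Tween20, BSA | timing = 60 min unwinding reaction at 25 °C after ATP addition | signal = Cy5 beacon fluorescence read at start and 1 h | read-out basis = % inhibition of unwinding | control set = low DMSO, high thioflavine S at 110 µM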
UBC9 SUMO inh: inhibitors of in vitro SUMOylation cascade, primary screen, biochemical, HTRF, uHTS; SUMO-conjugating enzyme UBC9 (Homo sapiens), P63279; HTRF SUMOylation assay, SAE1/SAE2 + UBC9; inhibition, % at 35 µM; 0.36% of 290,000 active; AID 2006, 2009; in the data active = inhibition above about 50%, passing the limit was not always enough
Target sequence (P63279 whole entry, looked up): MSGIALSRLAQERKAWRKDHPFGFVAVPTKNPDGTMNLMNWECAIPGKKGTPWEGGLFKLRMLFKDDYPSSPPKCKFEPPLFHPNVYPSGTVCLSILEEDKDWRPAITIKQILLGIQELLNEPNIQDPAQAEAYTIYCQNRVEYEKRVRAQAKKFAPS
VIM-2 inh: VIM-2 metallo-beta-lactamase inhibitors, primary screen, biochemical, epi-absorbance readout, Pseudomonas aeruginosa enzyme | purified VIM-2, nitrocefin hydrolysis, epi-absorbance fluorescence | inhibition, % at 5.6 µM | 0.89% of 290,000 active | AID 1527, 2009;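 active = inhibition above the mean of all tested compounds plus 3 SD, cutoff set per screening run, cut at about 7.5% in these data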;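 also: red hydrolysis product quenches plate fluorescence so inhibitors raise well fluorescence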
Hits are given with their value; - = inactive; . = no result given; ! = not active in a repeat. A selection: hits, their analogues and other compounds. The true share with any hit is near 2.1%.

SMILES	FID counter	IMP-1 inhibitor	HCV NS3 hel inh	UBC9 SUMO inh	VIM-2 inh
COc1ccc(-c2c(C)nn3c(Cl)c(C)c(C)nc23)cc1	-	-	-	-	8.7
Cc1sc2ncn3c(C)nnc3c2c1C	-	-	-	-	10.0
COc1ccc(Nc2c3ccccc3nc3ccccc23)cc1	-	-	-	-	9.2
O=C(N/N=C/c1ccccc1F)c1cc2c(ccc3ccccc32)o1	-	5.0	-	-	-
CCc1ccc(-c2nc(CS(=O)CC(=O)NCCCN3CCC(C)CC3)c(C)o2)cc1 (stereo not given)	-	-	-	-	-
CCc1ccc(CNC(=O)CCCn2c(=O)c3cccn3c3cccnc32)cc1	-	-	-	-	-
Cc1ccc(C)c(-c2nc3ccc(N)cc3[nH]2)c1	-	-	-	50.4	-
CCOC(=O)N/N=C\c1ccc([N+](=O)[O-])o1	-	-	-	-	-
COc1cccc(/C=N/Nc2nn3cnnc3c3ccccc23)c1	-	-	-	-	12.1
CCN1CCc2c(sc(NC(=O)c3ccc(S(=O)(=O)N4CCCC4)cc3)c2C(=O)NC)C1	-	-	-	-	8.7
CCOc1ccccc1C(=O)Oc1ccc2ccc(=O)oc2c1	-	-	-	-	-
CCN(CC)S(=O)(=O)c1cccc(C(=O)N/N=C2\CC(=O)CC(C)(C)C2)c1	-	-	-	-	-
Cn1c2ccccc2c2cnn(CC(=O)Nc3ccc(Cl)cc3)c(=O)c21	-	-	-	51.9	-
CC1CCCN(Cc2c(O)ccc3c2O/C(=C\c2ccco2)C3=O)C1 (stereo not given)	-	-	-	-	-
O=C(NC1(O)C(=O)c2ccccc2C1=O)c1ccc(C(F)(F)F)cc1	-	-	-	90	-
CCCCN(CC)CCCNC(=O)c1cc2c(=O)[nH]c3ccccc3c2s1	-	-	-	-	11
Cc1nn(CCc2n[nH]c(=S)n2-c2ccc(F)c(Cl)c2)c(C)c1[N+](=O)[O-]	-	-	-	-	9.7
O=C1N=C2N(CCN3CCCCC3)c3ccccc3N2/C1=C\c1ccc([N+](=O)[O-])o1	-	-	-	-	-
CN(C)c1ccc(N=Nc2ccc(S(N)(=O)=O)cc2)cc1	-	9.1	-	-	-
Oc1cccc(Nc2c3ccccc3nc3ccccc23)c1	41.9	-	-	-	11.4
O=C(C[n+]1cc(-c2ccccc2)n2c1CCCCC2)c1ccc(Br)cc1	41.9	-	-	-	-
O=C(Nc1ccc(F)cc1)c1ccc(NC(=O)C2CCCO2)cc1 (stereo not given)	-	7.7	-	-	-
CCN1CCN(c2c(/C=C3\SC(=S)N(Cc4ccco4)C3=O)c(C)c(C#N)c(=O)n2C)CC1	-	6.4	-	-	-
O=C(NC1CC1)c1sc2ccccc2c1Cl	-	-	-	-	-
Cc1ccccc1C(=O)Nc1c(C(=O)N(CCN(C)C)Cc2ccco2)oc2ccccc12	-	-	-	-	-
SMILES	FID counter	IMP-1 inhibitor	HCV NS3 hel inh	UBC9 SUMO inh	VIM-2 inh
COc1ccccc1/C=C1\Oc2cc(OC(=O)N3CCOCC3)ccc2C1=O	-	-	-	-	-
Cc1cccc(NC(=O)CCC(=O)Nc2nnc(C(F)(F)F)s2)c1	-	-	-	-	-
CSc1nc(SCCN(C)C)c2c3c(sc2n1)COC(C)(C)C3	-	-	-	-	8.9
CC(=O)c1sc(NCc2ccccc2)nc1C	-	28	-	-	-
Cc1ccc(-n2c(CCc3ccccc3)n[nH]c2=S)cc1C	-	-	-	-	-
Cc1ccccc1CNS(=O)(=O)c1c(C(=O)N2CCCCC2)c(C)n(C)c1C	-	-	-	-	-
CCOC(=O)CC1C(=O)NCCN1C(=O)c1cc2c(=O)n3ccccc3nc2s1 (stereo not given)	-	-	-	-	-
O=C(O)C(Cc1ccccc1)N1C(=O)/C(=C/C=C/c2ccco2)SC1=S (stereo not given)	-	-	-	73	-
COc1cc(/C(O)=C(\C#N)c2nc3ccccc3[nH]2)cc(OC)c1OC	-	-	-	-	-
CC(=O)Oc1ccc(/C(C)=N\N2CCN(Cc3ccc(Cl)cc3)CC2)cc1	-	-	-	-	-
Cc1cccc(-n2c(Cn3nc(C)c([N+](=O)[O-])c3C)n[nH]c2=S)c1	-	-	-	-	-
Cc1cc(-n2c(C)cc(C(=O)CCl)c2C)no1	-	-	-	-	-
CC[C@@H](C)[C@H](NC(=O)Cc1c(C)c2c(cc(C)c3c(C)coc32)oc1=O)C(=O)O	-	-	-	-	-
O=S(=O)(Nc1cc(Sc2ncn[nH]2)c(O)c2ccccc12)c1ccccc1	-	-	-	92	-
Cc1cccc(S(=O)Cc2ccc(C(=O)NC3CCN(Cc4ccccc4)CC3)o2)c1 (stereo not given)	-	-	-	-	-
NS(=O)(=O)c1ccc(NC(=O)CCC(=O)c2cccs2)cc1	-	-	-	-	-
O=C(CSc1ccc(-c2ccccn2)nn1)Nc1ccc(F)c(F)c1	-	-	-	-	-
CC(=O)c1ccc(NC(=O)CSc2nnc(-c3ccco3)c(-c3ccco3)n2)cc1	-	-	-	90	-
N=c1c(C(=O)NC2CCCC2)cc2c(=O)n3ccccc3nc2n1Cc1ccccc1	-	-	-	-	7.9
CCCCOc1ccc(CN2CCC(O)CC2)cc1	-	45	-	-	-
Nc1ccc(-c2nc3ccc(N)cc3[nH]2)cc1	-	-	-	65.8	-
N=c1c(C(=O)NC2CCCCC2)cc2c(=O)n3ccccc3nc2n1Cc1ccc(F)cc1	-	-	-	-	9.9
Cc1cc(C)c2ccc(C(=O)O)nc2c1O	-	-	-	-	9.7
CC(C)(C)C(=O)Nc1ccc(/C=C/C(=O)c2ccco2)cc1	-	-	-	-	-
Cc1oc2c(c(C)cc3oc(=O)c(CC(=O)N[C@H](C(=O)O)C(C)C)c(C)c32)c1C	-	-	-	51	-
CCCCNCC#CCOc1cc(C)ccc1C(C)C	-	-	-	-	-
COc1ccc(Cn2c(=O)[nH]c3cc(C(=O)Nc4ccccc4C)ccc32)cc1	-	-	-	-	-

High-throughput results (PubChem BioAssay)
